# From ChEMBL document CHEMBL1135620, “Cyclosporins: structure-activity relationships for the inhibition of the human FPR1 formylpeptide receptor” (J Med Chem, 2002)
# Target: T1, fMet-Leu-Phe receptor (Homo sapiens) (UniProt P21462)
# T1 sequence (whole entry): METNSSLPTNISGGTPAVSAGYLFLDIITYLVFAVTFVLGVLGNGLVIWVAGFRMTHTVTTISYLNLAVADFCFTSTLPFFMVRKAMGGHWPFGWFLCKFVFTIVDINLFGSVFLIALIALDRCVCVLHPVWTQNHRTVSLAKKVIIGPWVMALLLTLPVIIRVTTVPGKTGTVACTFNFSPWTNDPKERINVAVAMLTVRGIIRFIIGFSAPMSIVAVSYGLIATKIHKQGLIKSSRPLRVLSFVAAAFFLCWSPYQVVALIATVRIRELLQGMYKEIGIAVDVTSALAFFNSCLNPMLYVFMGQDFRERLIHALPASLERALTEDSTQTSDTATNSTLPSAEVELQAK
# Experiment: Inhibitory activity against Human formylpeptide receptor (FPR) of human leukemia HL-60 cells
# Format: cell-based
# Method in brief: (§1)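 HL-60 cells differentiated 48 h with 0.2 mM dibutyryl cAMP, washed, then treated with 5 μM cytochalasin B (5–10 min, 37 °C). Stimulated 10 min with 30 nM f-MLF. N-acetyl-β-D-glucosaminidase release read at 410 nm on p-nitrophenyl substrate after spontaneous-release subtraction. Duplicate wells; IC20/IC50 as mean ± SD of independent experiments.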
row,Compound,IC20
1,C/C=C/C[C@@H](C)[C@@H](O)[C@H]1C(=O)N[C@@H]([C@@H](C)O)C(=O)N(C)CC(=O)N[C@@H](CC(C)C)C(=O)N[C@@H](CC(C)C)C(=O)N(C)[C@H](CC(C)C)C(=O)N[C@@H](C)C(=O)N[C@](O)(C(C)C)C(=O)N(C)[C@@H](CC(C)C)C(=O)N[C@@H](CC(C)C)C(=O)N(C)[C@@H](C(C)C)C(=O)N1C,140 nM
2,C/C=C/C[C@@H](C)[C@@H](O)[C@H]1C(=O)N[C@@H]([C@@H](C)O)C(=O)N(C)CC(=O)N[C@@H](C(C)C)C(=O)N[C@H](C(C)C)C(=O)N(C)[C@H](CC(C)C)C(=O)N[C@@H](C)C(=O)N[C@H](C)C(=O)N(C)[C@@H](CC(C)C)C(=O)N(C)[C@@H](CC(C)C)C(=O)N(C)[C@@H](C(C)C)C(=O)N1C,> 10000 nM
3,C/C=C/C[C@@H](C)[C@@H](O)[C@H]1C(=O)N[C@@H]([C@@H](C)O)C(=O)N(C)CC(=O)N(C)[C@H](CC(C)C)C(=O)N[C@@H](CC(C)C)C(=O)N(C)[C@H](CC(C)C)C(=O)N[C@@H](C)C(=O)N[C@H](C)C(=O)N(C)[C@@H](CC(C)C)C(=O)N[C@@H](CC(C)C)C(=O)N(C)[C@@H](C(C)C)C(=O)N1C,200 nM
4,CC(C)C[C@@H]1C(=O)N[C@@H](C(C)C)C(=O)N(C)[C@H](CC(C)C)C(=O)N[C@@H](C)C(=O)N[C@H](C)C(=O)N(C)[C@@H](CC(C)C)C(=O)N(C)[C@@H](CC(C)C)C(=O)N(C)[C@@H](C(C)C)C(=O)N(C)[C@@H](CC(C)C)C(=O)N[C@@H](C(C)C)C(=O)N(C)CC(=O)N1C,4200 nM
5,CC(C)C[C@@H]1NC(=O)[C@@H](CC(C)C)N(C)C(=O)CN(C)C(=O)[C@H]([C@@H](C)O)NC(=O)[C@H]([C@H](O)[C@H](C)C/C=C/CO)N(C)C(=O)[C@H](C(C)C)N(C)C(=O)[C@H](CC(C)C)NC(=O)[C@H](CC(C)C)N(C)C(=O)[C@@](O)(C(C)C)NC(=O)[C@H](C)NC(=O)[C@@H](CC(C)C)N(C)C1=O,470 nM
6,C/C=C/C[C@@H](C)[C@@H](O)[C@H]1C(=O)N[C@@H]([C@@H](C)O)C(=O)N(C)CC(=O)N(C)[C@H](CC(C)C)C(=O)N[C@H](C(C)C)C(=O)N(C)[C@H](CC(C)C)C(=O)N[C@@H](C)C(=O)N[C@H](C)C(=O)N(C)[C@@H](CC(C)C)C(=O)N[C@@H](CC(C)C)C(=O)N(C)[C@@H](C(C)C)C(=O)N1C,2050 nM
7,CC[C@@H]1NC(=O)[C@H](CC2CCCCC2)N(C)C(=O)[C@H](C(C)C)N(C)C(=O)[C@H](CC(C)C)N(C)C(=O)[C@H](CC(C)C)N(C)C(=O)[C@@H](C)NC(=O)[C@H](C)NC(=O)[C@@H](CC(C)C)N(C)C(=O)[C@@H](C(C)C)NC(=O)[C@@H](CC(C)C)N(C)C(=O)CN(C)C1=O,1690 nM
8,C/C=C/C[C@@H](C)[C@@H](O)[C@H]1C(=O)N[C@@H]([C@@H](C)O)C(=O)N(C)CC(=O)N(C)[C@H](CC(C)C)C(=O)N[C@@H](CC(C)C)C(=O)N(C)[C@H](CC(C)C)C(=O)N[C@@H](C)C(=O)N[C@](O)(C(C)C)C(=O)N(C)[C@@H](CC(C)C)C(=O)N[C@@H](CC(C)C)C(=O)N(C)[C@@H](C(C)C)C(=O)N1C,200 nM

# Next, values leading:
row,IC20,Compound
1,> 10000 nM,C/C=C/C[C@@H](C)[C@@H](O)[C@H]1C(=O)N[C@@H](CC)C(=O)N(C)CC(=O)N[C@@H](CC(C)C)C(=O)N[C@H](C(C)C)C(=O)N(C)[C@H](CC(C)C)C(=O)N[C@@H](C)C(=O)N[C@H](C)C(=O)N(C)[C@@H](CC(C)C)C(=O)N(C)[C@@H](CC(C)C)C(=O)N(C)[C@@H](C(C)C)C(=O)N1C
2,2900 nM,C/C=C/C[C@@H](C)[C@@H](O)[C@H]1C(=O)N[C@@H](CC)C(=O)N(C)CC(=O)N(C)[C@H](CC(C)C)C(=O)N[C@H](C(C)C)C(=O)N(C)[C@H](CC(C)C)C(=O)N[C@@H](C)C(=O)N[C@H](C)C(=O)N(C)[C@@H](CC(C)C)C(=O)N(C)[C@@H](CC(C)C)C(=O)N(C)[C@@H]([C@@H](C)CC)C(=O)N1C
3,2100 nM,C/C=C/C[C@@H](C)[C@@H](O)[C@H]1C(=O)N[C@@H](CCC)C(=O)N(C)CC(=O)N(C)[C@H](CC(C)C)C(=O)N[C@H](C(C)C)C(=O)N(C)[C@H](CC(C)C)C(=O)N[C@@H](C)C(=O)N[C@H](C)C(=O)N[C@@H](CC(C)C)C(=O)N(C)[C@@H](CC(C)C)C(=O)N(C)[C@@H](C(C)C)C(=O)N1C
4,1000 nM,CC/C=C/C[C@@H](C)[C@@H](O)[C@H]1C(=O)N[C@@H](CC)C(=O)N(C)CC(=O)N(C)[C@@H]([C@@H](C)CC)C(=O)N[C@H](C(C)C)C(=O)N(C)[C@H](CC(C)C)C(=O)N[C@@H](C)C(=O)N[C@H](C)C(=O)N(C)[C@@H](CC(C)C)C(=O)N(C)[C@@H](CC(C)C)C(=O)N(C)[C@@H](C(C)C)C(=O)N1C
5,2200 nM,CC/C=C/C[C@@H](C)[C@@H](O)[C@H]1C(=O)N[C@@H]([C@@H](C)O)C(=O)N(C)CC(=O)N(C)[C@H](CC(C)C)C(=O)N[C@H](C(C)C)C(=O)N(C)[C@H](CC(C)C)C(=O)N[C@@H](C)C(=O)N[C@H](C)C(=O)N(C)[C@@H](CC(C)C)C(=O)N(C)[C@@H](CC(C)C)C(=O)N(C)[C@@H](C(C)C)C(=O)N1C
6,8100 nM,C/C=C/C[C@@H](C)[C@@H](O)[C@H]1C(=O)N[C@@H](CCC)C(=O)N(C)CC(=O)N(C)[C@H](CC(C)C)C(=O)N[C@H](C(C)C)C(=O)N[C@@H](CC(C)C)C(=O)N[C@@H](C)C(=O)N[C@H](C)C(=O)N(C)[C@@H](CC(C)C)C(=O)N(C)[C@@H](CC(C)C)C(=O)N(C)[C@@H](C(C)C)C(=O)N1C
7,1700 nM,CCCCCC[C@H]1C(=O)N[C@@H](CC)C(=O)N(C)CC(=O)N(C)[C@H](CC(C)C)C(=O)N[C@H](C(C)C)C(=O)N(C)[C@H](CC(C)C)C(=O)N[C@@H](C)C(=O)N[C@H](C)C(=O)N(C)[C@@H](CC(C)C)C(=O)N(C)[C@@H](CC(C)C)C(=O)N(C)[C@@H](C(C)C)C(=O)N1C
8,1700 nM,CC/C=C/C[C@@H](C)[C@@H](O)[C@H]1C(=O)N[C@@H](CC)C(=O)N(C)CC(=O)N(C)[C@@H](CC(C)(C)O)C(=O)N[C@H](C(C)C)C(=O)N(C)[C@H](CC(C)C)C(=O)N[C@@H](C)C(=O)N[C@H](C)C(=O)N(C)[C@@H](CC(C)C)C(=O)N(C)[C@@H](CC(C)C)C(=O)N(C)[C@@H](C(C)C)C(=O)N1C
9,> 10000 nM,C/C=C/C[C@@H](C)[C@@H](O)[C@H]1C(=O)N[C@@H](CC)C(=O)N(C)CC(=O)N[C@@H](C(C)C)C(=O)N[C@H](C(C)C)C(=O)N(C)[C@H](CC(C)C)C(=O)N[C@@H](C)C(=O)N[C@H](C)C(=O)N(C)[C@@H](CC(C)C)C(=O)N(C)[C@@H](CC(C)C)C(=O)N(C)[C@@H](C(C)C)C(=O)N1C
10,200 nM,C/C=C/C[C@@H](C)[C@@H](O)[C@H]1C(=O)N[C@@H](C)C(=O)N(C)CC(=O)N(C)[C@H](CC(C)C)C(=O)N[C@H](C(C)C)C(=O)N(C)[C@H](CC(C)C)C(=O)N[C@@H](C)C(=O)N[C@H](C)C(=O)N(C)[C@@H](CC(C)C)C(=O)N[C@@H](CC(C)C)C(=O)N(C)[C@@H](C(C)C)C(=O)N1C
11,3900 nM,CC/C=C/C[C@@H](C)[C@@H](O)[C@H]1C(=O)N[C@@H](C(C)C)C(=O)N(C)CC(=O)N(C)[C@H](CC(C)C)C(=O)N[C@H](C(C)C)C(=O)N(C)[C@H](CC(C)C)C(=O)N[C@@H](C)C(=O)N[C@H](C)C(=O)N(C)[C@@H](CC(C)C)C(=O)N(C)[C@@H](CC(C)C)C(=O)N(C)[C@@H](C(C)C)C(=O)N1C
12,90 nM,C/C=C/C[C@@H](C)[C@@H](O)[C@H]1C(=O)N[C@@H]([C@@H](C)O)C(=O)N(C)CC(=O)N(C)[C@H](CC(C)C)C(=O)N[C@@H]([C@@H](C)CC)C(=O)N(C)[C@H](CC(C)C)C(=O)N[C@@H](C)C(=O)N[C@H](C)C(=O)N(C)[C@@H](CC(C)C)C(=O)N(C)[C@@H](CC(C)C)C(=O)N(C)[C@@H](C(C)C)C(=O)N1C
13,1440 nM,CC/C=C/C[C@@H](C)[C@@H](O)[C@H]1C(=O)N[C@@H](CC)C(=O)N(C)CC(=O)N(C)[C@@H](C(C)C)C(=O)N[C@H](C(C)C)C(=O)N(C)[C@H](CC(C)C)C(=O)N[C@@H](C)C(=O)N[C@H](C)C(=O)N(C)[C@@H](CC(C)C)C(=O)N(C)[C@@H](CC(C)C)C(=O)N(C)[C@@H](C(C)C)C(=O)N1C
14,> 10000 nM,CC/C=C/C[C@@H](C)[C@@H](O)[C@H]1C(=O)N[C@@H](CC)C(=O)N(C)CC(=O)N(C)[C@H](CC(C)C)C(=O)N[C@H](C(C)C)C(=O)N(C)[C@H](CC(C)C)C(=O)N[C@@H](CC)C(=O)N[C@H](C)C(=O)N(C)[C@@H](CC(C)C)C(=O)N(C)[C@@H](CC(C)C)C(=O)N(C)[C@@H](C(C)C)C(=O)N1C
15,650 nM,C/C=C/C[C@@H](C)[C@@H](O)[C@H]1C(=O)N[C@@H](CC)C(=O)N(C)CC(=O)N(C)[C@H](CC(C)C)C(=O)N[C@H](C(C)C)C(=O)N(C)[C@H](CC(C)C)C(=O)N[C@@H](C)C(=O)N[C@H](C)C(=O)N(C)[C@@H](CC(C)C)C(=O)N[C@@H](CC(C)C)C(=O)N(C)[C@@H](C(C)C)C(=O)N1C

# Target: T2, fMet-Leu-Phe receptor (Homo sapiens, UniProt P21462)
# T2 sequence (P21462 whole entry): T1 sequence (whole entry)
# Experiment: Inhibitory activity against human formylpeptide receptor (FPR) of human leukemia HL-60 cells
# Format: cell-based
# Method in brief: as §1
row,Compound,IC50
1,C/C=C/C[C@@H](C)[C@@H](O)[C@H]1C(=O)N[C@@H]([C@@H](C)O)C(=O)N(C)CC(=O)N(C)[C@@H](CC(C)C)C(=O)N[C@@H](C(C)C)C(=O)N(C)[C@@H](CC(C)C)C(=O)N[C@@H](C)C(=O)N[C@](O)(C(C)C)C(=O)N(C)[C@@H](CC(C)C)C(=O)N[C@@H](CC(C)C)C(=O)N(C)[C@@H](C(C)C)C(=O)N1C,2500 nM
2,C/C=C/C[C@@H](C)[C@@H](O)[C@H]1C(=O)N[C@@H]([C@@H](C)O)C(=O)NCC(=O)N(C)[C@@H](CC(C)C)C(=O)N[C@@H](CC(C)C)C(=O)N(C)[C@@H](CC(C)C)C(=O)N[C@@H](C)C(=O)N[C@](O)(C(C)C)C(=O)N(C)[C@@H](CC(C)C)C(=O)N[C@@H](CC(C)C)C(=O)N(C)[C@@H](C(C)C)C(=O)N1C,300 nM
